According to ChEMBL document CHEMBL4152184, “NB 06: From a simple lysosomotropic aSMase inhibitor to tools for elucidating the role of lysosomes in signaling apoptosis and LPS-induced inflammation” (Eur J Med Chem, 2018):

What was measured:
PBMC = assay: Inhibition of TNFalpha-stimulated apoptosis in human PBMC assessed as apoptotic cells at 2 uM preincubated for 30 mins followed by TNFalpha stimulation measured after 4 hrs by YO-PRO-1/Hoechst 33342 staining based assay relative to control; assay type: functional; design: scale not given: the % may be the effect or the level left
Summary of the method: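 PBMC pre-incubated 30 min with 2 μM compound, then stimulated with mmLDL (27 μg/mL; line 5) or TNFalpha (3 ng/mL; line 1) for 4 h. Apoptotic cells stained with YO-PRO-1 and all cells with Hoechst 33342. Each plate had control, stimulus, compound alone and compound plus stimulus; n = 3. Values are on a 0% (untreated control, corrected for spontaneous apoptosis) to 100% (stimulus alone) scale; means ± SE.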

[1] = molecular target: T1, Acid ceramidase (Homo sapiens) (UniProt Q13510); assay: Inhibition of TNFalpha-stimulated acid ceramidase in human PBMC assessed as ratio of C24:1-ceramide/lipid phosphate level at 10 uM preincubated for 30 mins followed by TNFalpha stimulation measured after 4 hrs by HPLC method (reference value: 3.05); assay type: cell-based
T1 sequence (whole entry): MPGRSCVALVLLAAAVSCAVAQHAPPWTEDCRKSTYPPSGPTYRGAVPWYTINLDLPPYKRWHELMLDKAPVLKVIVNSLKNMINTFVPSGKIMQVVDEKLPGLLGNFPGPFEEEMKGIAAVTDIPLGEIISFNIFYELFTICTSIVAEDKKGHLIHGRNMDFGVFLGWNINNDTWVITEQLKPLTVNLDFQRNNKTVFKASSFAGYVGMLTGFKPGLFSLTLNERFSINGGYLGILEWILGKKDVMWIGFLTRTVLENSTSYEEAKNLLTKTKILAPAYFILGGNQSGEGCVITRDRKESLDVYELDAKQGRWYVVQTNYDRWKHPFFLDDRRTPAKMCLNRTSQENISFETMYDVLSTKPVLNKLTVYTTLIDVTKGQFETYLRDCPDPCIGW
Summary of the method: (§1)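 Human macrophages from primary culture were preincubated 30 min with 10 µM compound. They were then stimulated 4 h with mmLDL (54 µg/mL), TNFalpha (3 ng/mL) or exogenous C6-ceramide (10 µM), or left unstimulated. Individual ceramide species (C16 and C24:1) were quantified in the cell lipid extracts.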

[2] = molecular target: T1, Acid ceramidase (Homo sapiens); assay: Inhibition of acid ceramidase in human PBMC assessed as ratio of C24:1-ceramide/lipid phosphate level at 10 uM incubated for 30 mins measured after 4 hrs by HPLC method; assay type: cell-based; summary of the method: as §1
MONO-MAC-6 [3] = assay: Upregulation of HSPA1A mRNA expression level in LPS-stimulated human MONO-MAC-6 cells preincubated for 30 mins followed by LPS stimulation measured after 4 hrs by qRT-PCR analysis relative to control; assay type: functional
MONO-MAC-6 [4] = assay: Downregulation of CXCL3 mRNA expression level in human MONO-MAC-6 cells at 5 uM incubated for 30 mins measured after 4 hrs by oligonucleotide array hybridization assay relative to control; assay type: functional
Summary of the method: (§2)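 Total RNA was isolated, transcribed and labeled with DY-647 dye, then co-hybridized with DY-548-labeled cDNA from untreated cells on an inflammation oligonucleotide chip (780 gene probes). Differential expression >1.5 was taken as significant.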

MONO-MAC-6 [5] = assay: Upregulation of CXCL3 mRNA expression level in LPS-stimulated human MONO-MAC-6 cells at 5 uM preincubated for 30 mins followed by LPS stimulation measured after 6 hrs by oligonucleotide array hybridization assay (reference value: 5.74); assay type: functional
MONO-MAC-6 [6] = assay: Upregulation of CCL4 mRNA expression level in LPS-stimulated human MONO-MAC-6 cells at 5 uM preincubated for 30 mins followed by LPS stimulation measured after 1 hr by oligonucleotide array hybridization assay (reference value: 1.14); assay type: functional
MONO-MAC-6 [7] = assay: Upregulation of CCL4 mRNA expression level in LPS-stimulated human MONO-MAC-6 cells at 5 uM preincubated for 30 mins followed by LPS stimulation measured after 4 hrs by oligonucleotide array hybridization assay (reference value: 18.52); assay type: functional
MONO-MAC-6 [8] = assay: Upregulation of CCL20 mRNA expression level in LPS-stimulated human MONO-MAC-6 cells at 5 uM preincubated for 30 mins followed by LPS stimulation measured after 2 hrs by oligonucleotide array hybridization assay (reference value: 2.87); assay type: functional
MONO-MAC-6 [9] = assay: Upregulation of CXCL10 mRNA expression level in LPS-stimulated human MONO-MAC-6 cells at 5 uM preincubated for 30 mins followed by LPS stimulation measured after 1 hr by oligonucleotide array hybridization assay (reference value: 1.18); assay type: functional
MONO-MAC-6 [10] = assay: Downregulation of CXCL10 mRNA expression level in human MONO-MAC-6 cells at 5 uM incubated for 30 mins measured after 4 hrs by oligonucleotide array hybridization assay relative to control; assay type: functional; summary of the method: as §2
MONO-MAC-6 [11] = assay: Upregulation of CXCL10 mRNA expression level in LPS-stimulated human MONO-MAC-6 cells at 5 uM preincubated for 30 mins followed by LPS stimulation measured after 6 hrs by oligonucleotide array hybridization assay (reference value: 1.57); assay type: functional
MONO-MAC-6 [12] = assay: Upregulation of CXCL2 mRNA expression level in LPS-stimulated human MONO-MAC-6 cells at 5 uM preincubated for 30 mins followed by LPS stimulation measured after 2 hrs by oligonucleotide array hybridization assay (reference value: 4.20); assay type: functional
MONO-MAC-6 [13] = assay: Downregulation of PTGS2 mRNA expression level in human MONO-MAC-6 cells at 5 uM incubated for 30 mins measured after 1 hr by oligonucleotide array hybridization assay relative to control; assay type: functional; summary of the method: as §2
MONO-MAC-6 [14] = assay: Upregulation of ICAM1 mRNA expression level in LPS-stimulated human MONO-MAC-6 cells at 5 uM preincubated for 30 mins followed by LPS stimulation measured after 1 hr by oligonucleotide array hybridization assay (reference value: 1.17); assay type: functional
MONO-MAC-6 [15] = assay: Upregulation of ICAM1 mRNA expression level in human MONO-MAC-6 cells at 5 uM incubated for 30 mins measured after 1 hr by oligonucleotide array hybridization assay relative to control; assay type: functional
MONO-MAC-6 [16] = assay: Downregulation of ICAM1 mRNA expression level in human MONO-MAC-6 cells at 5 uM incubated for 30 mins measured after 2 hrs by oligonucleotide array hybridization assay relative to control; assay type: functional; summary of the method: as §2
MONO-MAC-6 [17] = assay: Downregulation of CXCL2 mRNA expression level in LPS-stimulated human MONO-MAC-6 cells at 5 uM preincubated for 30 mins followed by LPS stimulation measured after 6 hrs by qRT-PCR method (reference value: 5.22); assay type: functional
MONO-MAC-6 [18] = assay: Downregulation of CXCL2 mRNA expression level in human MONO-MAC-6 cells at 5 uM incubated for 30 mins measured after 6 hrs by qRT-PCR method relative to control; assay type: functional
MONO-MAC-6 [19] = assay: Downregulation of IL-6 mRNA expression level in human MONO-MAC-6 cells at 5 uM incubated for 30 mins measured after 2 hrs by qRT-PCR method relative to control; assay type: functional
MONO-MAC-6 [20] = assay: Upregulation of IL23A mRNA expression level in LPS-stimulated human MONO-MAC-6 cells at 5 uM preincubated for 30 mins followed by LPS stimulation measured after 2 hrs by qRT-PCR method (reference value: 1.39); assay type: functional
MONO-MAC-6 [21] = assay: Upregulation of IL23A mRNA expression level in LPS-stimulated human MONO-MAC-6 cells at 5 uM preincubated for 30 mins followed by LPS stimulation measured after 6 hrs by qRT-PCR method (reference value: 7.18); assay type: functional

For `COc1ccc(CCN(C)CCCn2c3ccccc3c3ccccc32)cc1`, the Activity (PBMC) was 19%, the Ratio [1] was 1.28 and the Ratio [2] was 8.71. For the same compound, the “fold change (FC)” value (MONO-MAC-6 [3]) was 2.67, the “fold change (FC)” value (MONO-MAC-6 [4]) was 1.21 and the “fold change (FC)” value (MONO-MAC-6 [5]) was 1.15. The “fold change (FC)” value (MONO-MAC-6 [6]) was 1.24, the “fold change (FC)” value (MONO-MAC-6 [7]) was 8.04 and the “fold change (FC)” value (MONO-MAC-6 [8]) was 2.7. For the same compound, the “fold change (FC)” value (MONO-MAC-6 [9]) was 1.69, the “fold change (FC)” value (MONO-MAC-6 [10]) was 2.08 and the “fold change (FC)” value (MONO-MAC-6 [11]) was 1.12. For the same compound, the “fold change (FC)” value (MONO-MAC-6 [12]) was 3.88, the “fold change (FC)” value (MONO-MAC-6 [13]) was 1.1 and the “fold change (FC)” value (MONO-MAC-6 [14]) was 1.11. The “fold change (FC)” value (MONO-MAC-6 [15]) was 1.1, the “fold change (FC)” value (MONO-MAC-6 [16]) was 1.28 and the “fold change (FC)” value (MONO-MAC-6 [17]) was 1.01. The “fold change (FC)” value (MONO-MAC-6 [18]) was 4.71, the “fold change (FC)” value (MONO-MAC-6 [19]) was 2.15 and the “fold change (FC)” value (MONO-MAC-6 [20]) was 1.87. For the same compound, the “fold change (FC)” value (MONO-MAC-6 [21]) was 1.1.
